Experiment [1] deals with LIM domain kinase 1 (Homo sapiens) (UniProt P53667). Briefly: Inhibition of LIMK1 at 1 uM. Put shortly: (§1)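 Single-concentration screen on the Ambit KINOMEscan platform, run against a panel of 250–400 kinases. Per-kinase inhibition was also summarized as S(90), the fraction of kinases inhibited by more than 90%.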
For experiment [2], the target named is Tyrosine-protein kinase Lyn (Homo sapiens) (UniProt P07948). Briefly: Inhibition of LYN at 1 uM. The method, boiled down:
as §1

The target in experiment [3] is Proto-oncogene tyrosine-protein kinase Src (Homo sapiens) (UniProt P12931). Briefly: Inhibition of SRC at 1 uM.
Proto-oncogene tyrosine-protein kinase Src (Homo sapiens), sequence (P12931 2-536 limits assumed): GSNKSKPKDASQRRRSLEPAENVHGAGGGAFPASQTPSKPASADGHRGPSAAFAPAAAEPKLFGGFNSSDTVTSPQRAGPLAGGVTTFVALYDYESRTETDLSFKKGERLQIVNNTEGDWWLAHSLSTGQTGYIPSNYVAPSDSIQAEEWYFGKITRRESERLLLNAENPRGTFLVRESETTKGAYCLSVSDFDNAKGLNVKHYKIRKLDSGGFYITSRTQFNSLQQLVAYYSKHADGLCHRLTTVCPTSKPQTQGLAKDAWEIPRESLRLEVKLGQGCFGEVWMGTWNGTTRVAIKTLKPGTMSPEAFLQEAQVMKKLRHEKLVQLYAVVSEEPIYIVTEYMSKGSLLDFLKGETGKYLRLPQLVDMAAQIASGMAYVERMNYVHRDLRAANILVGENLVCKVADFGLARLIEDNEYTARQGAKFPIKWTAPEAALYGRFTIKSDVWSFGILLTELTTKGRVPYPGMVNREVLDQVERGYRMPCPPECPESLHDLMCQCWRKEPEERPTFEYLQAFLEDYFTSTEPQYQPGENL
The target of experiment [4] is Fibroblast growth factor receptor 4 (Homo sapiens) (UniProt P22455). Briefly: Inhibition of FGFR4 at 1 uM. Put shortly: as §1
In experiment [5] the target is Phosphatidylinositol 4-phosphate 5-kinase type-1 alpha (Homo sapiens) (UniProt Q99755). Briefly: Inhibition of PIP5K1A at 1 uM.
Phosphatidylinositol 4-phosphate 5-kinase type-1 alpha (Homo sapiens), sequence (Q99755 whole entry): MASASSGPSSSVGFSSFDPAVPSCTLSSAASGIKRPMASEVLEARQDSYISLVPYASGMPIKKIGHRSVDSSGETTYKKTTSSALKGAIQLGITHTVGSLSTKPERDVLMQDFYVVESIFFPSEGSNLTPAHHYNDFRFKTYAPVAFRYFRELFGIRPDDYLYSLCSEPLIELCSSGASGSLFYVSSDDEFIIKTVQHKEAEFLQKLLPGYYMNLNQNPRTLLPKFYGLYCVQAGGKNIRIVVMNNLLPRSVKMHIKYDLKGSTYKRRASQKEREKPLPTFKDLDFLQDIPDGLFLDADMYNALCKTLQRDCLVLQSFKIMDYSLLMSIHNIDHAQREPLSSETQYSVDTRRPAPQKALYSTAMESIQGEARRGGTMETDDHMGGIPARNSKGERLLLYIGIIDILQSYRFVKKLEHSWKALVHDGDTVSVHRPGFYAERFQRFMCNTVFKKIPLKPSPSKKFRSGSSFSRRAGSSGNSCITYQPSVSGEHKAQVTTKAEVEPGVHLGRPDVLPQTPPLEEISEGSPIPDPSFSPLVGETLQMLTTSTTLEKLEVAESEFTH
The target of experiment [6] is T1, Serine/threonine-protein kinase Nek9 (Homo sapiens) (UniProt Q8TD19).
T1 sequence (whole entry): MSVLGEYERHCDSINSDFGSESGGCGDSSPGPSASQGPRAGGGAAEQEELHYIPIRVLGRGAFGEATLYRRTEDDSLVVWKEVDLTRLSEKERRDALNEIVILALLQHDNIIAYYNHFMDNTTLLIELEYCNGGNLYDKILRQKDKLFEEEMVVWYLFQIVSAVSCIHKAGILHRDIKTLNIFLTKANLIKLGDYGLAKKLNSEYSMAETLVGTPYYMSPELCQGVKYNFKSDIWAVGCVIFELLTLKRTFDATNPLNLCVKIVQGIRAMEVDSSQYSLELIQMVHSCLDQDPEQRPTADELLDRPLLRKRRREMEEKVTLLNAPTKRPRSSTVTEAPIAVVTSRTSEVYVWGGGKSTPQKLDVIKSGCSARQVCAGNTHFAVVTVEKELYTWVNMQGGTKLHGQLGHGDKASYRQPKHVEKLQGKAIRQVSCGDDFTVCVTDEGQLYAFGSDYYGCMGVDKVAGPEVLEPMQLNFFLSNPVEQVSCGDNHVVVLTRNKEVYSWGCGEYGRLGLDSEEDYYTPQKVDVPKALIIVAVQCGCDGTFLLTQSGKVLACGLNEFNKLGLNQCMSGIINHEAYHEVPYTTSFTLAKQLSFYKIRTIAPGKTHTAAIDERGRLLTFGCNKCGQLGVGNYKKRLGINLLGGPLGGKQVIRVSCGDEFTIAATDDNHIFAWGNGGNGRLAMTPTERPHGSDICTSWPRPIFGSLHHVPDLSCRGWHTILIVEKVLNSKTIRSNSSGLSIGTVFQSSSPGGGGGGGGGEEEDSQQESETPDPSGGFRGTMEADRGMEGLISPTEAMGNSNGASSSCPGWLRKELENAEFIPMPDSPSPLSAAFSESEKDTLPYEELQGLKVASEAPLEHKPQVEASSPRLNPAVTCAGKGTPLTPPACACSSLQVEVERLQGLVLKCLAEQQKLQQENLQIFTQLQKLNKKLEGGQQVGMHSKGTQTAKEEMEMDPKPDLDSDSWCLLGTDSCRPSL
Briefly: Inhibition of NEK9 at 1 uM.

The target in experiment [7] is cAMP-dependent protein kinase catalytic subunit beta (Homo sapiens) (UniProt P22694). Briefly: Inhibition of PKAC-beta at 1 uM.
Experiment [8] has as its target Ribosomal protein S6 kinase alpha-5 (Homo sapiens) (UniProt O75582). Briefly: Inhibition of RPS6KA5 C-terminal domain2 at 1 uM.
Experiment [9] deals with Rho-associated protein kinase 2 (Homo sapiens) (UniProt O75116). Briefly: Inhibition of ROCK2 at 1 uM.
Rho-associated protein kinase 2 (Homo sapiens), sequence (O75116 whole entry, looked up): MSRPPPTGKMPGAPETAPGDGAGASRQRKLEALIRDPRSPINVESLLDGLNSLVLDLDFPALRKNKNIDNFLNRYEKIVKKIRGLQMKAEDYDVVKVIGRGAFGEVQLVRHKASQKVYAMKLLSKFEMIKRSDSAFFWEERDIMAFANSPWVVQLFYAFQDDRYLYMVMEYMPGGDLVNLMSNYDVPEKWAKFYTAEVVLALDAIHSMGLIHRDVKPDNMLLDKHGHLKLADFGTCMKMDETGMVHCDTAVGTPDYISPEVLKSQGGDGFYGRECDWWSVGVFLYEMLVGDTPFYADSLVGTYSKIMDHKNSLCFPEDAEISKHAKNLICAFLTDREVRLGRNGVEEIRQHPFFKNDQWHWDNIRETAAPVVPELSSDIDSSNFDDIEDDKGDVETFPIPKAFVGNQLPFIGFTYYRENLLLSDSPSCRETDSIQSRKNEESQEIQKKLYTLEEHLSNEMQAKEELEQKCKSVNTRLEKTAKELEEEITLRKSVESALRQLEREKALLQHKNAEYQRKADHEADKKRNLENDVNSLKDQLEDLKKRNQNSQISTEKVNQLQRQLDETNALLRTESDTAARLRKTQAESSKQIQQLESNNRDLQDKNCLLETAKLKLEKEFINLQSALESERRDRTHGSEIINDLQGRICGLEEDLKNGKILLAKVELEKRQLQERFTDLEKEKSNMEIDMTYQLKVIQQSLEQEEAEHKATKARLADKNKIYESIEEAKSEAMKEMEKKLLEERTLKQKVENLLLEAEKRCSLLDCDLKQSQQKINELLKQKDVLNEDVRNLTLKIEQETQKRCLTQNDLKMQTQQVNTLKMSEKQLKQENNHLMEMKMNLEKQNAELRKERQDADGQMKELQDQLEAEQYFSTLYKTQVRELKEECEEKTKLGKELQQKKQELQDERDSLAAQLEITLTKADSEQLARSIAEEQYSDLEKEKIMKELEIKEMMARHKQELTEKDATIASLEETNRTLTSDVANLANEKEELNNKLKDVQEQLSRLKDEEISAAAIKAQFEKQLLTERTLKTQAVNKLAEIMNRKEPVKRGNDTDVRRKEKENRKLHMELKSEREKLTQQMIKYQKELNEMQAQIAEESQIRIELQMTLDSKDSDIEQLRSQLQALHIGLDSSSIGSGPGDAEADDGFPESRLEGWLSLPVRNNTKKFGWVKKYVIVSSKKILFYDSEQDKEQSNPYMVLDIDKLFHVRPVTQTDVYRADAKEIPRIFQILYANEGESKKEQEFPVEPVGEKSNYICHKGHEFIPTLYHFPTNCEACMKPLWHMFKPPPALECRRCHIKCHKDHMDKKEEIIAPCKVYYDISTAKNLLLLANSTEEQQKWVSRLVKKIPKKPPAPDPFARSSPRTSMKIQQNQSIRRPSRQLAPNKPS
In experiment [10] the target is Serine/threonine-protein kinase 33 (Homo sapiens) (UniProt Q9BYT3). Briefly: Inhibition of STK33 at 1 uM.
Serine/threonine-protein kinase 33 (Homo sapiens), sequence (Q9BYT3 whole entry, looked up): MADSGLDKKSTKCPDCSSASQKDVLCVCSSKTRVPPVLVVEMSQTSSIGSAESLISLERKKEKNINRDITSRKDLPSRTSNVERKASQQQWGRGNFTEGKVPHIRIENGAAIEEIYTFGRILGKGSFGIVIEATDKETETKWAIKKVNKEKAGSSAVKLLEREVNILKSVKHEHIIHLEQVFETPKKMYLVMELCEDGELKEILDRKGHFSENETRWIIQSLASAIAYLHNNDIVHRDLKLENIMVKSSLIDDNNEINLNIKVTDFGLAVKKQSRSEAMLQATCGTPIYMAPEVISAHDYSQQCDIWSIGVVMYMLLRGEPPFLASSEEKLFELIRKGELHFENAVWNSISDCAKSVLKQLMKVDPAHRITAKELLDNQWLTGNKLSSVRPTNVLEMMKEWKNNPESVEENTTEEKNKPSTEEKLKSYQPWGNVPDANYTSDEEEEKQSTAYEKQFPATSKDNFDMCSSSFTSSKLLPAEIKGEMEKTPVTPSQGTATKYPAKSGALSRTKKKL
In experiment [11] the target is T2, Testis-specific serine/threonine-protein kinase 1 (Homo sapiens) (UniProt Q9BXA7).
T2 sequence (whole entry): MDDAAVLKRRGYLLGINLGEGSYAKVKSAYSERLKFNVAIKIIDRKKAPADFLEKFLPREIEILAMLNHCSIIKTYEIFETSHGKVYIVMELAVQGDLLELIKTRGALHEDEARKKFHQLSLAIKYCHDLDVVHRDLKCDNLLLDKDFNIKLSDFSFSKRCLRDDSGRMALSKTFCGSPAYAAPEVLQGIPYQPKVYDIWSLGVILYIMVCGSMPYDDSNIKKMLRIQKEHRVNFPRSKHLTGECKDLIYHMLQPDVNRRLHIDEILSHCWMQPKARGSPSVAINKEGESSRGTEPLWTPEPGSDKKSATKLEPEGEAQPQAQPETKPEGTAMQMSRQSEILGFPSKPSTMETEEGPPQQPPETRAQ
Briefly: Inhibition of TSSK1B at 1 uM.

Experiment [12] has as its system T3, Receptor-type tyrosine-protein kinase FLT3 (Homo sapiens), P36888 [K663Q].
T3 sequence (whole entry): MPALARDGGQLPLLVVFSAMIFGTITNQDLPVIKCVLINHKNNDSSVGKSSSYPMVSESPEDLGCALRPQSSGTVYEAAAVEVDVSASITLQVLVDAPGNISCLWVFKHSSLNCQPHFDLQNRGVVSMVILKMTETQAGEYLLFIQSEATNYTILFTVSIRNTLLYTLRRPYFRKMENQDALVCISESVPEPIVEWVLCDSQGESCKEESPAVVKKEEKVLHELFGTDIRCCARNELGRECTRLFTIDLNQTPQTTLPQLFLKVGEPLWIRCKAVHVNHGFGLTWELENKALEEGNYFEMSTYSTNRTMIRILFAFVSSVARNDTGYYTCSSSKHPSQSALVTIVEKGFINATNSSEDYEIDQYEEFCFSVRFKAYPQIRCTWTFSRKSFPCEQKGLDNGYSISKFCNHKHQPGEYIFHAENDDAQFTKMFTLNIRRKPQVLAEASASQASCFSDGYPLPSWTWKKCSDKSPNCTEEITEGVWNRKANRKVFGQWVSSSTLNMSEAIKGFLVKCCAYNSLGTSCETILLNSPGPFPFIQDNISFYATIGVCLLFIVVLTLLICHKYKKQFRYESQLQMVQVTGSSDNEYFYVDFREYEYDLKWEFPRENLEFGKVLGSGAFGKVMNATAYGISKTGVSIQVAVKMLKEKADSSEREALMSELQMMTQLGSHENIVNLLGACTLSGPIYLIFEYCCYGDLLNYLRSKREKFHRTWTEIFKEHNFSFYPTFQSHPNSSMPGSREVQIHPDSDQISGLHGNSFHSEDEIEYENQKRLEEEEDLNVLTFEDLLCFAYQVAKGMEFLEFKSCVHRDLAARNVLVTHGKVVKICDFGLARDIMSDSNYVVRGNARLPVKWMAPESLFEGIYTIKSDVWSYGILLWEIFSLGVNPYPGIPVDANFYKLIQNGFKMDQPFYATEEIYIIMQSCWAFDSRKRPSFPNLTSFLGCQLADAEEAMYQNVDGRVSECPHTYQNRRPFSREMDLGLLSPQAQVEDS
Briefly: Inhibition of FLT3 K663Q mutant at 1 uM.

Usually inhibition stands for the percentage by which the read-out fell short of the control.

Tyrosine-protein kinase Lyn (Homo sapiens), sequence (P07948 2-512 limits assumed): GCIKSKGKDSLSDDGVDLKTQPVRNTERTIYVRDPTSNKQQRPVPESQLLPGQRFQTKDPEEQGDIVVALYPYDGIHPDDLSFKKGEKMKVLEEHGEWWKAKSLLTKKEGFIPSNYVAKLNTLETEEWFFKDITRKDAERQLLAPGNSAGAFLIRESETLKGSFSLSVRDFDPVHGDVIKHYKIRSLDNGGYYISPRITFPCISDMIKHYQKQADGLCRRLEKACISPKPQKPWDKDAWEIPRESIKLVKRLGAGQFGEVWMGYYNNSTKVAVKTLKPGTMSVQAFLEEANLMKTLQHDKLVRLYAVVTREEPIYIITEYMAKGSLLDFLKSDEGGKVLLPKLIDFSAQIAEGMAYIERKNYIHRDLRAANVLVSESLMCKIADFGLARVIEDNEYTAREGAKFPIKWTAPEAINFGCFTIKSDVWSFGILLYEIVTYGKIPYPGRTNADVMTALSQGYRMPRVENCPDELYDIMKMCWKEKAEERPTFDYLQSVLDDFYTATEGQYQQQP
Ribosomal protein S6 kinase alpha-5 (Homo sapiens), sequence (O75582 whole entry, looked up, the tested form may be a part): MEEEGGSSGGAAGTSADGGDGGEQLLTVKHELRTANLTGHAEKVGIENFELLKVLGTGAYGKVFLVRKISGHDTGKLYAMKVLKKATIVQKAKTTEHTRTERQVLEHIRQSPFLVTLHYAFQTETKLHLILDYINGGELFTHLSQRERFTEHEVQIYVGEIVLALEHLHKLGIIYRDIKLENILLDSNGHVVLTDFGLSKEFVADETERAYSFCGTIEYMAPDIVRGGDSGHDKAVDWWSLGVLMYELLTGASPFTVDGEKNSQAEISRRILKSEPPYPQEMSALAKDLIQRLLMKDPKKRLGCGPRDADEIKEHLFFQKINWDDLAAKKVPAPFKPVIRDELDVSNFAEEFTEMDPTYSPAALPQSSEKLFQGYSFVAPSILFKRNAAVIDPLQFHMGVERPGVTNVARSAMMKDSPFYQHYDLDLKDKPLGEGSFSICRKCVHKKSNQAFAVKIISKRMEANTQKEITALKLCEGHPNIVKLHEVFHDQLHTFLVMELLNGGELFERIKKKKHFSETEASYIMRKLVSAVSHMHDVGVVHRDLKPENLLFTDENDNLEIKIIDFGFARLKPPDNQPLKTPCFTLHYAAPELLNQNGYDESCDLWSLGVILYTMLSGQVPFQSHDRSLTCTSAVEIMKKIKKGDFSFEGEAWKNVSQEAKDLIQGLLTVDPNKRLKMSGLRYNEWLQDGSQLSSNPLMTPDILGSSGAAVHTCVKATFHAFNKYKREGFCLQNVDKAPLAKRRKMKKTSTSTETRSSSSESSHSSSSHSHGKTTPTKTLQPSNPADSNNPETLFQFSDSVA
LIM domain kinase 1 (Homo sapiens), sequence (P53667 whole entry, looked up, the tested form may be a part): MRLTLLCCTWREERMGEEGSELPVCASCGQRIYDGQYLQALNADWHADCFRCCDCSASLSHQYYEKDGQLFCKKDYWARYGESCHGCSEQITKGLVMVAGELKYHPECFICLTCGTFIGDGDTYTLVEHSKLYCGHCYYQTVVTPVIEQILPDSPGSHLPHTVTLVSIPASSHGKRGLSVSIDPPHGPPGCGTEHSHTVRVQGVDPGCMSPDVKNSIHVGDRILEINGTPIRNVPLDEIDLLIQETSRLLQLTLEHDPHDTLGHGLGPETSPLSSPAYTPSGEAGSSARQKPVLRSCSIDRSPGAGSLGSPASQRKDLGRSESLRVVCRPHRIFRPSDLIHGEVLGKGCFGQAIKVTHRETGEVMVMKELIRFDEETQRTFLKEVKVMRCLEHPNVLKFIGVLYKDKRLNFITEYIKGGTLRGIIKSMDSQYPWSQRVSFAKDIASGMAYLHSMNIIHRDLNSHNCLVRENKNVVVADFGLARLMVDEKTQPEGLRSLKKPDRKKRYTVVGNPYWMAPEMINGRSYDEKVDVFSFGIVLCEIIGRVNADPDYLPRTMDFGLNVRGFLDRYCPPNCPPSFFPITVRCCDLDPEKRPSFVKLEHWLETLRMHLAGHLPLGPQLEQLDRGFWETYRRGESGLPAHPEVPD

In the case of `O=C(c1ccc(-c2cnc3c(c2)N(Cc2cc(Cl)ccc2C(F)(F)F)CCN3)cc1)N1CCCCC1`, the inhibition in [1], in experiment [2], in experiment [3], in [4], in experiment [5] and in [6] was < 50% in each case. In addition, the inhibition in experiment [7] and in [8] was < 50% in each case.

As for `CN1CCN(c2ccc(-c3cnc4c(c3)N(Cc3c(F)ccc(F)c3Cl)CCN4)cn2)CC1`, the inhibition in experiment [9], in experiment [1], in experiment [2], in experiment [3], in [4] and in experiment [5] was < 50% throughout. For the same molecule, the inhibition is < 50% in [6]; < 50% in experiment [7]; < 50% in [10]; < 50% in experiment [11]; < 50% in experiment [8]; 70% in experiment [12].

For `COC1CCN(C(=O)c2ccc(-c3cnc4c(c3)N(Cc3cc(Cl)ccc3C(F)(F)F)CCN4)cc2)CC1`, the inhibition in experiment [1], in experiment [2], in experiment [3], in [4], in experiment [5] and in experiment [6] was < 50% each time. Also, the inhibition in experiment [7] and in experiment [8] was < 50% throughout.

For `O=C(O)c1ccc(-c2cnc3c(c2)N(Cc2cc(Cl)ccc2C(F)(F)F)CCN3)cc1`, the inhibition in [1], in experiment [2], in [3], in experiment [4], in experiment [5] and in experiment [6] was < 50% each time. Also, the inhibition in [7] and in experiment [8] was < 50% each time.

Turning to `FC(F)(F)c1ccc(Cl)cc1CN1CCNc2ncc(-c3ccnc(N4CCNCC4)c3)cc21`, the inhibition was 76% in experiment [9]; < 50% in [1]; < 50% in experiment [2]; < 50% in experiment [3]; < 50% in experiment [4]; < 50% in [5]. In addition, the inhibition in experiment [6] is < 50%; in experiment [7], < 50%; in experiment [10], < 50%; in experiment [11], < 50%; in experiment [8], < 50%; in experiment [12], 98%.

`CN1CCN(c2ccc(-c3cnc4c(c3)N(Cc3cc(Cl)ccc3Cl)CCN4)cn2)CC1`: the inhibition in experiment [9], in experiment [1], in experiment [2], in [3], in experiment [4] and in experiment [5] was < 50% each time. Besides, the inhibition was < 50% in experiment [6]; < 50% in [7]; < 50% in [10]; < 50% in [11]; < 50% in experiment [8]; 93% in experiment [12].

As to `O=C(c1ccc(-c2cnc3c(c2)N(Cc2cc(Cl)ccc2C(F)(F)F)CCN3)cc1)N1CCC(N2CCCC2)CC1`, the inhibition in experiment [1], in experiment [2], in experiment [3], in experiment [4], in experiment [5] and in experiment [6] was < 50% throughout. Besides, the inhibition in experiment [7] is < 50%; in experiment [10] it was 79.8%; in [8] it was < 50%.

With `CN1CCN(c2ccc(-c3cnc4c(c3)N(Cc3cc(Cl)ccc3C(F)(F)F)CCN4)cn2)CC1`, the inhibition in experiment [9], in [1], in [2], in experiment [3], in [4] and in [5] was < 50% each time. Besides, the inhibition in experiment [6] was < 50%; in experiment [7] it was < 50%; in experiment [10] it was < 50%; in experiment [11] it was < 50%; in [8], < 50%; in experiment [12], 92%.

Take `CC(=O)N1CCN(c2cc(-c3cnc4c(c3)N(Cc3cc(Cl)ccc3C(F)(F)F)CCN4)ccn2)CC1`: the inhibition in [9], in [1], in [2], in experiment [3], in experiment [4] and in [5] was < 50% throughout. Besides, the inhibition was < 50% in experiment [6]; < 50% in experiment [7]; < 50% in [10]; < 50% in experiment [11]; < 50% in experiment [8]; 93% in experiment [12].

In the case of `CN1CCN(c2ccc(-c3cnc4c(c3)N(Cc3cc(F)ccc3F)CCN4)cn2)CC1`, the inhibition in experiment [9], in experiment [1], in experiment [2], in [3], in experiment [4] and in experiment [5] was < 50% throughout. Further, the inhibition in experiment [6] is < 50%; in [7], < 50%; in [10], < 50%; in [11], < 50%; in [8], < 50%; in experiment [12] it was 80%.

The record behind these values is ChEMBL document CHEMBL1165965, “Synthesis and structure-activity relationships of 1,2,3,4-tetrahydropyrido[2,3-b]pyrazines as potent and selective inhibitors of the anaplastic lymphoma kinase” (Bioorg Med Chem, 2010).
